Assay results published in ChEMBL document CHEMBL2150889, “Azetidinyl oxadiazoles as potent mGluR5 positive allosteric modulators” (Bioorg Med Chem Lett, 2012).
pEC50, pIC50: −log10 of the molar value.

Key:
[1] = molecular target: T1, Metabotropic glutamate receptor 5 (Homo sapiens, UniProt P41594); assay: Positive allosteric modulation of human mGluR5 expressed in recombinant HEK293 cells by FLIPR assay; assay type: cell-based; set-up: Activity: concentration or dose not given beside the values
Method in brief: (§1)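 HEK293 cells recombinantly expressing human mGluR5 were seeded at 2×10^4 cells/well on poly-D-lysine. They were incubated overnight at 37 °C in glutamate/glutamine-free medium, then loaded for 1 h at 37 °C with calcium 5 dye containing 3 U/ml glutamic pyruvic transaminase and 3 mM sodium pyruvate. Calcium flux was read by FLIPR.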

[2] = molecular target: T1, Metabotropic glutamate receptor 5; assay: Negative allosteric modulation of human mGluR5 expressed in recombinant HEK293 cells by FLIPR assay; assay type: cell-based; details: for inhibition: concentration not given here; method in brief: as §1

SMILES	Activity [1] [%]	pEC50 [1]	Emax [1] [%]	pIC50 [2]	inhibition [2] [%]
O=C(N1CCCCCC1)N1CC(c2nc(-c3cccc(Cl)c3)no2)C1	41	7.33	44	< 5.00	–
Cc1cccc(-c2noc(C3CN(C(=O)C4CCCO4)C3)n2)c1 (stereo not drawn)	–	< 5.00	3	5.72	79
O=C([C@H]1CC2CCC1C2)N1CC(c2nc(-c3ccccc3)no2)C1 (stereo partly drawn)	–	6.92	160	–	–
O=C(C1CCC(C(F)(F)F)CC1)N1CC(c2nc(-c3cccc(F)c3)no2)C1 (stereo not drawn)	37	6.17	56	< 5.00	–
Cc1cccc(-c2noc(C3CN(S(=O)(=O)c4cccc(C)c4)C3)n2)c1	–	< 5.00	-4	6.19	76
O=C(c1ccc(F)cc1)N1CC(c2nc(-c3cccc(F)c3)no2)C1	6	5.62	40	< 5.00	–
Cc1cccc(-c2noc(C3CN(C(=O)c4ccc(Cl)cc4)C3)n2)c1	6.3	5.15	33	< 5.00	–
O=S(=O)(c1ccc(F)cc1)N1CC(c2nc(-c3cccc(Cl)c3)no2)C1	–	< 5.00	-7	6.89	85
O=C(c1ccccc1F)N1CC(c2nc(-c3cccc(Cl)c3)no2)C1	–	< 5.00	-12	6.17	86
O=C(Cc1cccc(F)c1)N1CC[C@H]1c1nc(-c2cccc(F)c2)no1	75	5.62	52	< 5.00	–
Cc1cccc(-c2noc(C3CN(C(=O)C4CCC(F)(F)CC4)C3)n2)c1	3	6.23	36	< 5.00	–
Cc1cccc(-c2noc(C3CN(C(=O)c4cccc(F)c4)C3)n2)c1	–	< 5.00	15	5.68	62
O=C(C1CCC1)N1CC(c2nc(-c3cccc(Cl)c3)no2)C1	–	< 5.00	-7	5.82	75
CC1CCN(C(=O)N2CC(c3nc(-c4cccc(Cl)c4)no3)C2)CC1	–	6.06	66	< 5.00	–
Cc1cccc(S(=O)(=O)N2CC(c3nc(-c4cccc(Cl)c4)no3)C2)c1	–	< 5.00	-2	6.41	82
COC1CCCN(C(=O)N2CC(c3nc(-c4cccc(Cl)c4)no3)C2)C1 (stereo not drawn)	–	< 5.00	-14	5.74	80
Cc1cccc(-c2noc(C3CN(C(=O)c4ccc(F)cc4)C3)n2)c1	–	5.85	32	< 5.00	50
O=C(c1ccccc1F)N1CC[C@H]1c1nc(-c2cccc(F)c2)no1	–	< 5.00	57	6.04	68
CC1CN(C(=O)N2CC(c3nc(-c4cccc(Cl)c4)no3)C2)CC(C)O1 (stereo not drawn)	–	< 5.00	–	6.00	51
Cc1cccc(-c2noc(C3CN(C(=O)c4ccccc4F)C3)n2)c1	–	< 5.00	5	5.85	64
O=C([C@@H]1CC2CCC1C2)N1CC(c2nc(-c3ccccc3)no2)C1 (stereo partly drawn)	–	6.40	88	–	–
Cc1cccc(-c2noc(C3CN(C(=O)C4CCOCC4)C3)n2)c1	–	< 5.00	-2	5.74	74
O=C([C@@H]1CC2CCC1C2)N1CC(c2nc(-c3cccc(F)c3)no2)C1 (stereo partly drawn)	–	7.00	110	–	–
O=C([C@H]1CC2CCC1C2)N1CC(c2nc(-c3cccc(Cl)c3)no2)C1 (stereo partly drawn)	–	7.13	120	–	–
O=C([C@@H]1CC2CCC1C2)N1CC(c2nc(-c3cccc(Cl)c3)no2)C1 (stereo partly drawn)	–	7.01	66	–	–
